Columns and labels:
Liver [1] = experiment: Biodistribution in ddY mouse liver assessed per gram of tissue at 14.8 kBq, iv after 360 mins; format: ADME, organism-based; conditions: in vivo, 6 h
Summary of the method: (§1)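 Killed at set times after injection; organs and blood removed, weighed, gamma counted. Data as % injected dose per gram tissue, mean SD, n = 5–6.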

Kidney [2] = experiment: Biodistribution in ddY mouse kidney assessed per gram of tissue at 14.8 kBq, iv after 360 mins; format: ADME, organism-based; conditions: in vivo, 6 h; summary of the method: as §1
Intestine [3] = experiment: Biodistribution in ddY mouse intestine assessed per gram of tissue at 14.8 kBq, iv after 360 mins; format: ADME, organism-based; conditions: in vivo, 6 h; summary of the method: as §1
Spleen [4] = experiment: Biodistribution in ddY mouse spleen assessed per gram of tissue at 14.8 kBq, iv after 360 mins; format: ADME, organism-based; conditions: in vivo, 6 h
Summary of the method: (§2)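 Radioiodinated tracer (14.8 kBq) injected via tail vein into male ddY mice (6 weeks, 30–35 g). Organs removed at set times after injection, weighed and gamma-counted; uptake expressed as % injected dose per gram tissue, mean ± SD, n = 5–6.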

Pancreas [5] = experiment: Biodistribution in ddY mouse pancreas assessed per gram of tissue at 14.8 kBq, iv after 360 mins; format: ADME, organism-based; conditions: in vivo, 6 h; summary of the method: as §2
Heart [6] = experiment: Biodistribution in ddY mouse heart assessed per gram of tissue at 14.8 kBq, iv after 360 mins; format: ADME, organism-based; conditions: in vivo, 6 h; summary of the method: as §1
Lung [7] = experiment: Biodistribution in ddY mouse lung assessed per gram of tissue at 14.8 kBq, iv after 360 mins; format: ADME, organism-based; conditions: in vivo, 6 h; summary of the method: as §2
Brain [8] = experiment: Biodistribution in ddY mouse brain assessed per gram of tissue at 14.8 kBq, iv after 360 mins; format: ADME, organism-based; conditions: in vivo, 6 h; summary of the method: as §1
Blood [9] = experiment: Biodistribution in ddY mouse blood assessed per gram of tissue at 148 kBq, iv after 180 mins in presence of 50 mg/kg, iv of cyclosporin A administered 30 mins before compound challenge (reference value: 0.78 +/- 0.27 %); format: ADME, organism-based; parameters: dose 50 mg/kg, route intravenous; conditions: in vivo, 3 h
Kidney [10] = experiment: Biodistribution in ddY mouse kidney assessed per gram of tissue at 148 kBq, iv after 180 mins in presence of 50 mg/kg, iv of cyclosporin A administered 30 mins before compound challenge (reference value: 4.49 +/- 1.34 %); format: ADME, organism-based; parameters: dose 50 mg/kg, route intravenous; conditions: in vivo, 3 h
Blood [11] = experiment: Biodistribution in ddY mouse blood assessed per gram of tissue at 148 kBq, iv after 180 mins in presence of 200 mg/kg, iv of probenecid administered 30 mins before compound challenge (reference value: 0.46 +/- 0.07 %); format: ADME, organism-based; parameters: dose 200 mg/kg, route intravenous; conditions: in vivo, 3 h
Intestine [12] = experiment: Biodistribution in ddY mouse intestine assessed per gram of tissue at 14.8 kBq, iv after 180 mins; format: ADME, organism-based; conditions: in vivo, 3 h; summary of the method: as §1
Spleen [13] = experiment: Biodistribution in ddY mouse spleen assessed per gram of tissue at 14.8 kBq, iv after 180 mins; format: ADME, organism-based; conditions: in vivo, 3 h; summary of the method: as §2
Blood [14] = experiment: Biodistribution in ddY mouse blood assessed per gram of tissue at 14.8 kBq, iv after 360 mins; format: ADME, organism-based; conditions: in vivo, 6 h; summary of the method: as §1
Blood [15] = experiment: Biodistribution in ddY mouse blood assessed per gram of tissue at 14.8 kBq, iv after 0.5 mins; format: ADME, organism-based; conditions: in vivo; summary of the method: as §1
Liver [16] = experiment: Biodistribution in ddY mouse liver assessed per gram of tissue at 14.8 kBq, iv after 0.5 mins; format: ADME, organism-based; conditions: in vivo; summary of the method: as §1
Kidney [17] = experiment: Biodistribution in ddY mouse kidney assessed per gram of tissue at 14.8 kBq, iv after 0.5 mins; format: ADME, organism-based; conditions: in vivo; summary of the method: as §1
Intestine [18] = experiment: Biodistribution in ddY mouse intestine assessed per gram of tissue at 14.8 kBq, iv after 0.5 mins; format: ADME, organism-based; conditions: in vivo; summary of the method: as §1
Stomach [19] = experiment: Biodistribution in ddY mouse stomach assessed per gram of tissue at 14.8 kBq, iv after 0.5 mins; format: ADME, organism-based; conditions: in vivo; summary of the method: as §2
Pancreas [20] = experiment: Biodistribution in ddY mouse pancreas assessed per gram of tissue at 14.8 kBq, iv after 0.5 mins; format: ADME, organism-based; conditions: in vivo; summary of the method: as §2
Brain [21] = experiment: Biodistribution in ddY mouse brain assessed per gram of tissue at 14.8 kBq, iv after 0.5 mins; format: ADME, organism-based; conditions: in vivo; summary of the method: as §1
Blood [22] = experiment: Biodistribution in ddY mouse blood assessed per gram of tissue at 14.8 kBq, iv after 5 mins; format: ADME, organism-based; conditions: in vivo; summary of the method: as §1
Liver [23] = experiment: Biodistribution in ddY mouse liver assessed per gram of tissue at 14.8 kBq, iv after 5 mins; format: ADME, organism-based; conditions: in vivo; summary of the method: as §1
Kidney [24] = experiment: Biodistribution in ddY mouse kidney assessed per gram of tissue at 14.8 kBq, iv after 5 mins; format: ADME, organism-based; conditions: in vivo; summary of the method: as §1
Intestine [25] = experiment: Biodistribution in ddY mouse intestine assessed per gram of tissue at 14.8 kBq, iv after 5 mins; format: ADME, organism-based; conditions: in vivo; summary of the method: as §1
Spleen [26] = experiment: Biodistribution in ddY mouse spleen assessed per gram of tissue at 14.8 kBq, iv after 5 mins; format: ADME, organism-based; conditions: in vivo; summary of the method: as §2
Pancreas [27] = experiment: Biodistribution in ddY mouse pancreas assessed per gram of tissue at 14.8 kBq, iv after 5 mins; format: ADME, organism-based; conditions: in vivo; summary of the method: as §2
Blood [28] = experiment: Biodistribution in ddY mouse blood assessed per gram of tissue at 14.8 kBq, iv after 30 mins; format: ADME, organism-based; conditions: in vivo, 0.5 h; summary of the method: as §1
Kidney [29] = experiment: Biodistribution in ddY mouse kidney assessed per gram of tissue at 14.8 kBq, iv after 30 mins; format: ADME, organism-based; conditions: in vivo, 0.5 h; summary of the method: as §1
Intestine [30] = experiment: Biodistribution in ddY mouse intestine assessed per gram of tissue at 14.8 kBq, iv after 30 mins; format: ADME, organism-based; conditions: in vivo, 0.5 h; summary of the method: as §1
Stomach [31] = experiment: Biodistribution in ddY mouse stomach assessed per gram of tissue at 14.8 kBq, iv after 30 mins; format: ADME, organism-based; conditions: in vivo, 0.5 h; summary of the method: as §2
Lung [32] = experiment: Biodistribution in ddY mouse lung assessed per gram of tissue at 14.8 kBq, iv after 30 mins; format: ADME, organism-based; conditions: in vivo, 0.5 h; summary of the method: as §2
Brain [33] = experiment: Biodistribution in ddY mouse brain assessed per gram of tissue at 14.8 kBq, iv after 30 mins; format: ADME, organism-based; conditions: in vivo, 0.5 h; summary of the method: as §1
Liver [34] = experiment: Biodistribution in ddY mouse liver assessed per gram of tissue at 14.8 kBq, iv after 60 mins; format: ADME, organism-based; conditions: in vivo, 1 h; summary of the method: as §2
Kidney [35] = experiment: Biodistribution in ddY mouse kidney assessed per gram of tissue at 14.8 kBq, iv after 60 mins; format: ADME, organism-based; conditions: in vivo, 1 h; summary of the method: as §1
Spleen [36] = experiment: Biodistribution in ddY mouse spleen assessed per gram of tissue at 14.8 kBq, iv after 60 mins; format: ADME, organism-based; conditions: in vivo, 1 h; summary of the method: as §2
Pancreas [37] = experiment: Biodistribution in ddY mouse pancreas assessed per gram of tissue at 14.8 kBq, iv after 60 mins; format: ADME, organism-based; conditions: in vivo, 1 h; summary of the method: as §2
Heart [38] = experiment: Biodistribution in ddY mouse heart assessed per gram of tissue at 14.8 kBq, iv after 60 mins; format: ADME, organism-based; conditions: in vivo, 1 h; summary of the method: as §1
Blood [39] = experiment: Biodistribution in ddY mouse blood assessed per gram of tissue at 14.8 kBq, iv after 180 mins; format: ADME, organism-based; conditions: in vivo, 3 h; summary of the method: as §1
Brain [40] = experiment: Biodistribution in ddY mouse brain assessed per gram of tissue at 148 kBq, iv after 180 mins in presence of 200 mg/kg, iv of probenecid administered 30 mins before compound challenge (reference value: 0.44 +/- 0.06 %); conditions: in vivo, 3 h
Liver [41] = experiment: Biodistribution in ddY mouse liver assessed per gram of tissue at 148 kBq, iv after 180 mins in presence of 200 mg/kg, iv of probenecid administered 30 mins before compound challenge (reference value: 19.13 +/- 2.09 %); conditions: in vivo, 3 h
Kidney [42] = experiment: Biodistribution in ddY mouse kidney assessed per gram of tissue at 148 kBq, iv after 180 mins in presence of 200 mg/kg, iv of probenecid administered 30 mins before compound challenge (reference value: 6.29 +/- 1.47 %); conditions: in vivo, 3 h

- Drug uptake (Liver [1]): 30.16 % ID/g
- Drug uptake (Kidney [2]): 5.46 % ID/g
- Drug uptake (Intestine [3]): 5.89 % ID/g
- Drug uptake (Spleen [4]): 3.79 % ID/g
- Drug uptake (Pancreas [5]): 8.76 % ID/g
- Drug uptake (Heart [6]): 1.58 % ID/g
- Drug uptake (Lung [7]): 3.44 % ID/g
- Drug uptake (Brain [8]): 0.55 % ID/g
- Drug uptake (Blood [9]): 0.52 % ID/g
- Drug uptake (Kidney [10]): 4.8 % ID/g
- Drug uptake (Blood [11]): 0.41 % ID/g
- Drug uptake (Intestine [12]): 4.55 % ID/g
- Drug uptake (Spleen [13]): 4.25 % ID/g
- Drug uptake (Blood [14]): 0.28 % ID/g
- Drug uptake (Blood [15]): 3.22 % ID/g
- Drug uptake (Liver [16]): 14.68 % ID/g
- Drug uptake (Kidney [17]): 5.35 % ID/g
- Drug uptake (Intestine [18]): 4.02 % ID/g
- Drug uptake (Stomach [19]): 0.72 % ID/g
- Drug uptake (Pancreas [20]): 0.49 % ID/g
- Drug uptake (Brain [21]): 0.21 % ID/g
- Drug uptake (Blood [22]): 1.15 % ID/g
- Drug uptake (Liver [23]): 25.03 % ID/g
- Drug uptake (Kidney [24]): 12.2 % ID/g
- Drug uptake (Intestine [25]): 1.83 % ID/g
- Drug uptake (Spleen [26]): 5.66 % ID/g
- Drug uptake (Pancreas [27]): 5.74 % ID/g
- Drug uptake (Blood [28]): 0.67 % ID/g
- Drug uptake (Kidney [29]): 11.2 % ID/g
- Drug uptake (Intestine [30]): 2.39 % ID/g
- Drug uptake (Stomach [31]): 2.54 % ID/g
- Drug uptake (Lung [32]): 8.16 % ID/g
- Drug uptake (Brain [33]): 0.44 % ID/g
- Drug uptake (Liver [34]): 30.5 % ID/g
- Drug uptake (Kidney [35]): 10.34 % ID/g
- Drug uptake (Spleen [36]): 4.65 % ID/g
- Drug uptake (Pancreas [37]): 6.35 % ID/g
- Drug uptake (Heart [38]): 1.87 % ID/g
- Drug uptake (Blood [39]): 0.3 % ID/g
- Drug uptake (Brain [40]): 0.57 % ID/g
- Drug uptake (Liver [41]): 20 % ID/g
- Drug uptake (Kidney [42]): 4.2 % ID/g
SMILES: Oc1ccc2nc(CN3CCC(Cc4ccc([125I])cc4)CC3)[nH]c2c1

— ChEMBL document CHEMBL1268917, “Synthesis and biological evaluation of radio-iodinated benzimidazoles as SPECT imaging agents for NR2B subtype of NMDA receptor” (Bioorg Med Chem, 2010)
